Among the data in the array DNA melting data of Ke et al. (doi:10.1101/2024.01.08.574731) are folding enthalpy and Tm values, retold here.

A short description of data set [1]: folding enthalpy; higher = less favourable; fluorescence melt of hairpins on a sequencing array, two-state fit. To be noted: sodium 0.088 M. In a few lines: (§1)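 Melting temperature and folding enthalpy were obtained by bootstrapped two-state fitting. Fits used Cy3 fluorescence of library hairpins with annealed Cy3 and quencher oligos on a sequenced MiSeq flow cell, imaged in 50 mM Na-HEPES pH 8.0, 25 mM NaCl in 2.5 °C steps up to 60 °C and normalised to pre-quench Cy3 and control constructs. Four replicates were combined by inverse-variance weighting, and fitted temperatures were raised by 9.35 °C to match UV melts.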

A short description of data set [2]: melting temperature; fluorescence melt of hairpins on a sequencing array, two-state fit, raised by 9.35 °C to match UV melts. To be noted: sodium 0.088 M. In a few lines: as §1

For GATCTTCCTCAAGATC ((((((....)))))), in data set [1], the folding enthalpy is -30.1 kcal/mol. The Tm in data set [2] was 42 °C.

On to GATCTTCGAAAAGATC ((((((....)))))), for which the folding enthalpy in data set [1] is -24.9 kcal/mol. For the same sequence, in data set [2], the Tm was 40.5 °C.

Turning to GATCTTCGCAAAGATC ((((((....)))))), in data set [1], the folding enthalpy is -28.3 kcal/mol. Besides, the Tm in data set [2] came out at 45.5 °C.

Regarding GATCTTCGCAAGATC ((((((...)))))), the folding enthalpy in data set [1] is -33.7 kcal/mol. For the same sequence, the Tm in data set [2] turned out to be 45.4 °C.

As to GATCTTCGTAAAGATC ((((((....)))))), the folding enthalpy in data set [1] is -40.8 kcal/mol. Moreover, in data set [2], the Tm was 44.9 °C.

Turning to GATCTTCTAGAAGATC ((((((....)))))), the folding enthalpy in data set [1] is -40.9 kcal/mol. Moreover, the Tm in data set [2] amounted to 49.6 °C.

For the sequence GATCTTCTGAAAGATC ((((((....)))))), the folding enthalpy in data set [1] was -25.4 kcal/mol. Also, the Tm in data set [2] is 42.1 °C.

With GATCTTCTGCAAGATC ((((((....)))))), the folding enthalpy in data set [1] was -22 kcal/mol. For the same sequence, in data set [2], the Tm was 42.9 °C.

Regarding GATCTTGAGAAAGATC ((((((....)))))), in data set [1], the folding enthalpy was -32.1 kcal/mol. The Tm in data set [2] was determined as 45.9 °C.

Take GATCTTGATCAAGATC ((((((....)))))): the folding enthalpy in data set [1] was -40.9 kcal/mol. Also, in data set [2], the Tm turned out to be 49.7 °C.

For the sequence GATCTTGGAAAGATC ((((((...)))))), the folding enthalpy in data set [1] was -34.5 kcal/mol. Also, the Tm in data set [2] was 51.9 °C.

Regarding GATCTTGGACAAGATC ((((((....)))))), the folding enthalpy in data set [1] was -41.8 kcal/mol. The Tm in data set [2] is 50.8 °C.

Turning to GATCTTGGCTAAGATC ((((((....)))))), the folding enthalpy in data set [1] was -45.1 kcal/mol. In data set [2], the Tm amounted to 48.2 °C.

Regarding GATCTTGGGTAAGATC ((((((....)))))), the folding enthalpy in data set [1] was -27.6 kcal/mol. Also, in data set [2], the Tm turned out to be 43.2 °C.

GATCTTTACAAGATC ((((((...)))))): the folding enthalpy in data set [1] is -33.2 kcal/mol. Besides, the Tm in data set [2] stood at 46.4 °C.

As for GATCTTTACCAAGATC ((((((....)))))), the folding enthalpy in data set [1] was -29.9 kcal/mol. Also, the Tm in data set [2] was 42 °C.

For the sequence GATCTTTCCAAAGATC ((((((....)))))), the folding enthalpy in data set [1] was -32.9 kcal/mol. For the same sequence, the Tm in data set [2] worked out at 47.3 °C.

Consider GATCTTTCGCAAGATC ((((((....)))))), for which the folding enthalpy in data set [1] is -32.4 kcal/mol. In addition, in data set [2], the Tm amounted to 43.5 °C.

GATCTTTGAAAAGATC ((((((....)))))): the folding enthalpy in data set [1] is -29.4 kcal/mol. Besides, in data set [2], the Tm worked out at 42.2 °C.

GATCTTTGAGAAGATC ((((((....)))))): in data set [1], the folding enthalpy is -31.6 kcal/mol. Further, in data set [2], the Tm is 46 °C.

GATCTTTGCAAGATC ((((((...)))))): in data set [1], the folding enthalpy is -34.7 kcal/mol. Further, in data set [2], the Tm was found to be 46.4 °C.

As for GATCTTTGGCAAGATC ((((((....)))))), in data set [1], the folding enthalpy was -29 kcal/mol. In data set [2], the Tm came to 40 °C.

As to GATCTTTGGGAAGATC ((((((....)))))), in data set [1], the folding enthalpy was -34.1 kcal/mol. Also, the Tm in data set [2] is 45.6 °C.

Turning to GATCTTTGTAAAGATC ((((((....)))))), the folding enthalpy in data set [1] was -34.3 kcal/mol. The Tm in data set [2] was 47.5 °C.

With GATCTTTGTAAGATC ((((((...)))))), the folding enthalpy in data set [1] was -28.8 kcal/mol. Besides, in data set [2], the Tm was 45.5 °C.

On to GATCTTTTCAAAGATC ((((((....)))))), for which, in data set [1], the folding enthalpy is -43.6 kcal/mol. In data set [2], the Tm was 48.7 °C.

As to GATCTTTTGCAAGATC ((((((....)))))), in data set [1], the folding enthalpy is -34.8 kcal/mol. Also, the Tm in data set [2] came out at 42.8 °C.

For the sequence GATCTTTTTAAAGATC ((((((....)))))), the folding enthalpy in data set [1] was -41.4 kcal/mol. Moreover, in data set [2], the Tm was determined as 49.6 °C.

With GATCTTTTTAAGATC ((((((...)))))), the folding enthalpy in data set [1] was -32.2 kcal/mol. Moreover, the Tm in data set [2] is 47.1 °C.

For the sequence GATCTTTTTGAAGATC ((((((....)))))), the folding enthalpy in data set [1] was -34.5 kcal/mol. The Tm in data set [2] came out at 46.1 °C.

In the case of GATGACCCGAAAGGGATC (((..(((....)))))), the folding enthalpy in data set [1] is -11.7 kcal/mol. Further, the Tm in data set [2] was 33.2 °C.

Regarding GATGACGAAAGTCAGATC ((((((....)))..))), the folding enthalpy in data set [1] is -17.8 kcal/mol. Further, the Tm in data set [2] amounted to 52.1 °C.

In the case of GATGACGAAAGTCCGATC ((((((....)))..))), in data set [1], the folding enthalpy was -12.8 kcal/mol. For the same sequence, the Tm in data set [2] worked out at 26.8 °C.

Take GATGACGAAAGTCTATC ((((((....))).))): the folding enthalpy in data set [1] was -16.4 kcal/mol. Moreover, the Tm in data set [2] was determined as 39 °C.

GATGACGGAAACGTCATC (((((((....))))))): in data set [1], the folding enthalpy was -37.1 kcal/mol. For the same sequence, in data set [2], the Tm stood at 67.5 °C.

With GATGAGCCGAAAGGCATC (((..(((....)))))), the folding enthalpy in data set [1] was -10.2 kcal/mol. Also, the Tm in data set [2] is 33.5 °C.

GATGAGCGAAAGCTATC (((.(((....)))))): the folding enthalpy in data set [1] was -14.7 kcal/mol. For the same sequence, the Tm in data set [2] was 35.1 °C.
